Measurements as given in ChEMBL document CHEMBL3808357, “Discovery of N-(3-((1-Isonicotinoylpiperidin-4-yl)oxy)-4-methylphenyl)-3-(trifluoromethyl)benzamide (CHMFL-KIT-110) as a Selective, Potent, and Orally Available Type II c-KIT Kinase Inhibitor for Gastrointestinal Stromal Tumors (GISTs)” (J Med Chem, 2016).

Experiments:
[1] = Antiproliferative activity against mouse BAF3 cells; type: cell-based
[2] = target: Mast/stem cell growth factor receptor Kit (Homo sapiens) (UniProt P10721); test: Inhibition of Tel-fused cKIT (unknown origin) transfected in mouse BAF3 cells assessed as decrease in cell proliferation after 72 hrs by celltiter-glo/CCK8 assay; type: cell-based
Method in brief: (§1)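 Cells were seeded at 1 to 3 × 10⁴ cells/mL with serial compound concentrations and incubated 72 h at 37 °C, 5% CO₂. Viability was read by CellTiter-Glo luminescence or CCK-8 absorbance (450/655 nm). GI50 values are from triplicate testing. GIST-T1 and CHO were grown in DMEM/10% FBS; GIST-882, GIST-48B and MV4-11 in IMDM/10% FBS; other lines in RPMI 1640/10% FBS.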

[3] = system: K562; test: Antiproliferative activity against BCR-ABL dependent human K562 cells assessed as reduction in cell viability after 72 hrs by celltiter-glo/CCK8 assay; type: functional; conditions: K562, 72 h; method in brief: as §1
[4] = system: Mast/stem cell growth factor receptor Kit (Homo sapiens), P10721 [V559D]; test: Inhibition of Tel-fused cKIT V559D mutant (unknown origin) transfected in mouse BAF3 cells assessed as decrease in cell proliferation after 72 hrs by celltiter-glo/CCK8 assay; type: cell-based
Method in brief: (§2)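 Stable BaF3 lines made by retroviral transduction with mutagenized TEL-KIT MSCV vectors, puromycin selection 48 h, then gradual IL-3 withdrawal until IL-3-independent; grown in RPMI 1640 with 10% FBS. Cells at 1 to 3 × 10⁴ cells/mL exposed to a concentration series for 72 h; viability read by CellTiter-Glo luminescence or CCK-8 absorbance (450/655 nm); GI50 from triplicate testing.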

[5] = system: Mast/stem cell growth factor receptor Kit (Homo sapiens), P10721 [V559D,V654A]; test: Inhibition of Tel-fused cKIT V559D/V654A double mutant (unknown origin) transfected in mouse BAF3 cells assessed as decrease in cell proliferation after 72 hrs by celltiter-glo/CCK8 assay; type: cell-based; method in brief: as §2
[6] = system: Mast/stem cell growth factor receptor Kit (Homo sapiens), P10721 [N822K]; test: Inhibition of Tel-fused cKIT N822K mutant (unknown origin) transfected in mouse BAF3 cells assessed as decrease in cell proliferation after 72 hrs by celltiter-glo/CCK8 assay; type: cell-based
[7] = system: Mast/stem cell growth factor receptor Kit (Homo sapiens), P10721 [V654A]; test: Inhibition of Tel-fused cKIT V654A mutant (unknown origin) transfected in mouse BAF3 cells assessed as decrease in cell proliferation after 72 hrs by celltiter-glo/CCK8 assay; type: cell-based; method in brief: as §2
[8] = target: Mast/stem cell growth factor receptor Kit (Homo sapiens) (UniProt P10721); test: Inhibition of Tel-fused cKIT L567P mutant (unknown origin) transfected in mouse BAF3 cells assessed as decrease in cell proliferation after 72 hrs by celltiter-glo/CCK8 assay; type: cell-based
[9] = system: Mast/stem cell growth factor receptor Kit (Homo sapiens), P10721 [V559D,T670I]; test: Inhibition of Tel-fused cKIT T670I/V559D double mutant (unknown origin) transfected in mouse BAF3 cells assessed as decrease in cell proliferation after 72 hrs by celltiter-glo/CCK8 assay; type: cell-based; method in brief: as §2
[10] = Antiproliferative activity against cKIT dependent human GISTT1 cells assessed as reduction in cell viability after 72 hrs by celltiter-glo/CCK8 assay; type: functional; conditions: GISTT1, 72 h; method in brief: as §1
[11] = system: MV4-11; test: Antiproliferative activity against FLT3-ITD dependent human MV4-11 cells assessed as reduction in cell viability after 72 hrs by celltiter-glo/CCK8 assay; type: functional; conditions: MV4-11, 72 h; method in brief: as §1
[12] = Antiproliferative activity against cKIT dependent human GIST882 cells assessed as reduction in cell viability after 72 hrs by celltiter-glo/CCK8 assay; type: functional; conditions: GIST882, 72 h; method in brief: as §1
[13] = Antiproliferative activity against human GIST48B cells assessed as reduction in cell viability after 72 hrs by celltiter-glo/CCK8 assay; type: functional; method in brief: as §1
[14] = Antiproliferative activity against human U937 cells assessed as reduction in cell viability after 72 hrs by celltiter-glo/CCK8 assay; type: functional; conditions: U-937, 72 h; method in brief: as §1
[15] = Antiproliferative activity against FLT3-ITD dependent human MOLM14 cells assessed as reduction in cell viability after 72 hrs by celltiter-glo/CCK8 assay; type: functional; conditions: MOLM-14, 72 h; method in brief: as §1
[16] = Antiproliferative activity against human HL60 cells assessed as reduction in cell viability after 72 hrs by celltiter-glo/CCK8 assay; type: functional; conditions: HL-60, 72 h; method in brief: as §1
[17] = Antiproliferative activity against human Rec1 cells assessed as reduction in cell viability after 72 hrs by celltiter-glo/CCK8 assay; type: functional; conditions: Rec1, 72 h; method in brief: as §1
[18] = Antiproliferative activity against CHL cells assessed as reduction in cell viability after 72 hrs by celltiter-glo/CCK8 assay; type: cell-based, Cricetulus griseus; conditions: chinese hamster; method in brief: as §1
[19] = Antiproliferative activity against CHO cells assessed as reduction in cell viability after 72 hrs by celltiter-glo/CCK8 assay; type: cell-based, Cricetulus griseus; conditions: chinese hamster; method in brief: as §1
[20] = system: Mast/stem cell growth factor receptor Kit (Homo sapiens), P10721 [T670I]; test: Inhibition of Tel-fused cKIT T670I mutant (unknown origin) transfected in mouse BAF3 cells assessed as decrease in cell proliferation after 72 hrs by celltiter-glo/CCK8 assay; type: cell-based; method in brief: as §2
[21] = system: Mast/stem cell growth factor receptor Kit (Homo sapiens), P10721 [D816V]; test: Inhibition of Tel-fused cKIT D816V mutant (unknown origin) transfected in mouse BAF3 cells assessed as decrease in cell proliferation after 72 hrs by celltiter-glo/CCK8 assay; type: cell-based; method in brief: as §2
[22] = Antiproliferative activity against human BCR-ABL dependent MEG01 cells assessed as reduction in cell viability after 72 hrs by celltiter-glo/CCK8 assay; type: functional; conditions: MEG-01, 72 h
[23] = Antiproliferative activity against BCR-ABL dependent human KU812 cells assessed as reduction in cell viability after 72 hrs by celltiter-glo/CCK8 assay; type: functional; conditions: KU812, 72 h; method in brief: as §1

Sequence of Mast/stem cell growth factor receptor Kit (Homo sapiens) (P10721 whole entry, the tested form may be a part): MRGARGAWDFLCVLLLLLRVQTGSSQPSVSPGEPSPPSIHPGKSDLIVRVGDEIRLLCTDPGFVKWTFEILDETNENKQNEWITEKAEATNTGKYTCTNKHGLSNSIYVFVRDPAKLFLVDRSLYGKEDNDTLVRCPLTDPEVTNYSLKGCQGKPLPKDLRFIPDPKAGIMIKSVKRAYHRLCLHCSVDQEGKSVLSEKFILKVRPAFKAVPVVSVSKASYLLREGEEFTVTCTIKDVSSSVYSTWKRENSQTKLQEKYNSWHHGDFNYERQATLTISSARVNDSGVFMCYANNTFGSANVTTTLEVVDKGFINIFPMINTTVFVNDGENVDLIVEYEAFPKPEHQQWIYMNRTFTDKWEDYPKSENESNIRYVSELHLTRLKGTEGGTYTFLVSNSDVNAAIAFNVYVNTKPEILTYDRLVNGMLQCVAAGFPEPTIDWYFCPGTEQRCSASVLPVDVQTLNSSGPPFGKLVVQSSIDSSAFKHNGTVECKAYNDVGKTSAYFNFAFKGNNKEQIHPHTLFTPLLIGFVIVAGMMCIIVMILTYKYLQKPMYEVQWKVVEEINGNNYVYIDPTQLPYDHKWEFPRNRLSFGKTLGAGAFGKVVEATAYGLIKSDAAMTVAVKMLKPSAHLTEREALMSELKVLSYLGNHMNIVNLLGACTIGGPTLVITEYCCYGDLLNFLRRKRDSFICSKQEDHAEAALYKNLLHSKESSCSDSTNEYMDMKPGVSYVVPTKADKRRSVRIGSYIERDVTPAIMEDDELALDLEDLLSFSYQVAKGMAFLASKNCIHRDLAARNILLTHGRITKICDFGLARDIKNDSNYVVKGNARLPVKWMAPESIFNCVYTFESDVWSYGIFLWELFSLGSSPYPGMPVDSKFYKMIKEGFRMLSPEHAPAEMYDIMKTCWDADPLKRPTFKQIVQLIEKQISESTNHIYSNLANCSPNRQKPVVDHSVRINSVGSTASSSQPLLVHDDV
Sequence of Mast/stem cell growth factor receptor Kit (Homo sapiens), P10721 [V654A] (P10721 whole entry V654A, the tested form may be a part): as the sequence (P10721 whole entry, the tested form may be a part) above, with V654A counted along it
Sequence of Mast/stem cell growth factor receptor Kit (Homo sapiens), P10721 [V559D] (P10721 whole entry V559D, the tested form may be a part): as the sequence (P10721 whole entry, the tested form may be a part) above, with V559D counted along it
Sequence of Mast/stem cell growth factor receptor Kit (Homo sapiens), P10721 [V559D,T670I] (P10721 whole entry V559D/T670I, the tested form may be a part): as the sequence (P10721 whole entry, the tested form may be a part) above, with V559D, T670I counted along it
Sequence of Mast/stem cell growth factor receptor Kit (Homo sapiens), P10721 [T670I] (P10721 whole entry T670I, the tested form may be a part): as the sequence (P10721 whole entry, the tested form may be a part) above, with T670I counted along it
Sequence of Mast/stem cell growth factor receptor Kit (Homo sapiens), P10721 [D816V] (P10721 whole entry D816V, the tested form may be a part): as the sequence (P10721 whole entry, the tested form may be a part) above, with D816V counted along it
Sequence of Mast/stem cell growth factor receptor Kit (Homo sapiens), P10721 [N822K] (P10721 whole entry N822K, the tested form may be a part): as the sequence (P10721 whole entry, the tested form may be a part) above, with N822K counted along it
Sequence of Mast/stem cell growth factor receptor Kit (Homo sapiens), P10721 [V559D,V654A] (P10721 whole entry V559D/V654A, the tested form may be a part): as the sequence (P10721 whole entry, the tested form may be a part) above, with V559D, V654A counted along it

SMILES | GI50 [2] | GI50 [3] | GI50 [1] | also measured
Cc1ccc(NC(=O)c2ccc(CN3CCN(C)CC3)cc2)cc1Nc1nccc(-c2cccnc2)n1 [IMATINIB] | 0.4 µM | 0.12 µM | > 10 µM | GI50 [4]: 0.039 µM; GI50 [5]: 3 µM; GI50 [6]: 1.29 µM; GI50 [7]: 2.49 µM; GI50 [8]: 0.1 µM; GI50 [9]: 6.67 µM; GI50 [10]: 0.008 µM; GI50 [11]: > 10 µM; GI50 [12]: 0.014 µM; GI50 [13]: > 10 µM; GI50 [14]: > 10 µM; GI50 [15]: > 10 µM; GI50 [16]: > 10 µM; GI50 [17]: > 10 µM; GI50 at 72 h [18]: > 10 µM; GI50 at 72 h [19]: > 10 µM
O=C(Nc1cccc(OC2CCCN(C(=O)c3cccnc3)C2)c1)c1cccc(C(F)(F)F)c1 (configuration not stated) | 8.07 µM | > 10 µM | 8.07 µM | 
Cc1ccc(NC(=O)c2cccc(C(F)(F)F)c2)cc1OCCNC(=O)c1cccnc1 | 7.94 µM | > 10 µM | > 10 µM | 
COc1ccc(NC(=O)c2cccc(C(F)(F)F)c2)cc1OC1CCN(C(=O)c2cccnc2)CC1 | > 10 µM | > 10 µM | > 10 µM | 
O=C(Nc1cccc(OC2CCCN(C(=O)c3ccno3)C2)c1)c1cccc(C(F)(F)F)c1 (configuration not stated) | > 10 µM | > 10 µM | > 10 µM | 
Cc1ccc(NC(=O)c2cccc(C(F)(F)F)n2)cc1OC1CCN(C(=O)c2cccnc2)CC1 | > 10 µM | > 10 µM | > 10 µM | 
Cc1ccc(NC(=O)Nc2ccc(Cl)c(C(F)(F)F)c2)cc1OC1CCN(C(=O)c2cccnc2)CC1 | 2.6 µM | 0.78 µM | 3.3 µM | 
O=C(Nc1cccc(OC2CCN(C(=O)c3cccnc3)CC2)c1)c1cccc(C(F)(F)F)c1 | 0.49 µM | > 10 µM | > 10 µM | 
C=CC(=O)N1CCC(Oc2cc(NC(=O)c3cccc(C(F)(F)F)c3)ccc2C)CC1 | 0.62 µM | 8.36 µM | > 10 µM | 
Cc1ccc(NC(=O)c2ccc3c(c2)OCO3)cc1OC1CCN(C(=O)c2cccnc2)CC1 | 4.8 µM | > 10 µM | > 10 µM | 
Cc1ccc(NC(=O)c2cnc3ccccc3c2)cc1OC1CCN(C(=O)c2cccnc2)CC1 | 5.55 µM | > 10 µM | > 10 µM | 
O=C(Nc1ccc(Cl)c(OC2CCN(C(=O)c3cccnc3)CC2)c1)c1cccc(C(F)(F)F)c1 | 0.96 µM | 2.8 µM | > 10 µM | 
Cc1ccc(NC(=O)c2cc(C(C)(C)C)on2)cc1OC1CCN(C(=O)c2cccnc2)CC1 | 0.34 µM | 9.92 µM | > 10 µM | 
COc1cccc(C(=O)Nc2ccc(C)c(OC3CCN(C(=O)c4cccnc4)CC3)c2)c1 | 1.48 µM | > 10 µM | > 10 µM | 
Cc1ccc(NC(=O)c2cccc(C(F)(F)F)n2)cc1OC1CCN(C(=O)c2ccno2)CC1 | > 10 µM | > 10 µM | > 10 µM | 
Cc1ccc(NC(=O)c2cccc(C(F)(F)F)c2)cc1OC1CCN(C(=O)c2ccccn2)CC1 | 0.33 µM | > 10 µM | > 10 µM | 
CCC(=O)N1CCC(Oc2cc(NC(=O)c3cccc(C(F)(F)F)c3)ccc2C)CC1 | 1.55 µM | > 10 µM | > 10 µM | 
Cc1ccc(NC(=O)c2cccc(C(F)(F)F)c2)cc1OCCNC(=O)c1ccno1 | 9.97 µM | > 10 µM | > 10 µM | 

These reach a lower GI50 [2]. Values come first.

GI50 [2] | GI50 [3] | SMILES | GI50 [1] | also measured
0.11 µM | 2.94 µM | Cc1ccc(NC(=O)c2cccc(C(F)(F)F)c2)cc1OC1CCN(C(=O)c2cccnc2)CC1 | > 10 µM | 
0.1 µM | 5.24 µM | Cc1ccc(NC(=O)c2ccc(C)c(C(F)(F)F)c2)cc1OC1CCN(C(=O)c2cncs2)CC1 | > 10 µM | 
0.22 µM | 0.16 µM | Cc1ccc(NC(=O)c2cccc(C(F)(F)F)c2)cc1OC1CCN(C(=O)c2ccno2)CC1 | > 10 µM | 
0.078 µM | 1 µM | CCN(CC)CCNC(=O)c1c(C)[nH]c(/C=C2\C(=O)Nc3ccc(F)cc32)c1C [SUNITINIB] | 2.78 µM | GI50 [4]: 0.009 µM; GI50 [20]: 0.002 µM; GI50 [7]: 0.02 µM; GI50 [9]: 0.053 µM; GI50 [21]: 1.38 µM; GI50 [10]: 0.041 µM; GI50 [11]: 0.001 µM; GI50 [12]: 0.11 µM; GI50 [13]: 2.01 µM; GI50 [22]: 1.2 µM; GI50 [23]: 1.1 µM; GI50 [14]: 1.7 µM; GI50 [15]: 0.005 µM; GI50 [16]: 0.001 µM; GI50 [17]: 0.87 µM; GI50 at 72 h [18]: 2.48 µM; GI50 at 72 h [19]: 2.03 µM
0.083 µM | 5.85 µM | Cc1ccc(NC(=O)c2ccc(C)c(C(F)(F)F)c2)cc1OC1CCN(C(=O)c2cccnc2)CC1 | 5.47 µM | 
0.065 µM | 1.96 µM | Cc1ccc(NC(=O)c2ccc(C)c(C(F)(F)F)c2)cc1OC1CCN(C(=O)c2ccno2)CC1 | 8.94 µM | 
0.15 µM | 1.95 µM | Cc1ccc(NC(=O)c2cc(Cl)cc(C(F)(F)F)c2)cc1OC1CCN(C(=O)c2ccno2)CC1 | > 10 µM | 
0.15 µM | 4.56 µM | Cc1ccc(NC(=O)c2cc(F)cc(C(F)(F)F)c2)cc1OC1CCN(C(=O)c2cccnc2)CC1 | > 10 µM | 
0.16 µM | 3.66 µM | Cc1ccc(NC(=O)c2cc(Cl)cc(C(F)(F)F)c2)cc1OC1CCN(C(=O)c2cccnc2)CC1 | > 10 µM | 
0.031 µM | 2.32 µM | Cc1ccc(NC(=O)c2ccc(C)c(C(F)(F)F)c2)cc1OC1CCN(C(=O)c2ccncc2)CC1 | 6.39 µM | 
